# ChEMBL document CHEMBL4014270, “Aedes aegypti Larvicidal Sesquiterpene Alkaloids from Maytenus oblongata” (J Nat Prod, 2017)
# Experiments:
# Aedes aegypti [1] = assay: Larvicidal activity against Aedes aegypti Paea assessed as mortality after 24 hrs by tube assay; format: functional; conditions: read-out: LD50 (the source's name)
# Summary of the method: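 Tube assay on late third- or early fourth-instar larvae of the insecticide-susceptible Paea strain, kept at 28 ± 2 °C and 80 ± 20% RH. Compound in ethanol was added at five concentrations from 1 to 10 μg/mL, 10 tubes of 5 larvae each, in distilled water, with ethanol controls.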
# MRC5 [2] = assay: Cytotoxicity against human MRC5 cells assessed as mortality at 10 ug/ml relative to control; format: cell-based
# Summary of the method: (§1)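 MRC5 cells (normal lung tissue from a fetus), exposed to the test material at 1 or 10 μg/mL, with mortality scored against control. The method follows a previously published cytotoxicity procedure, with docetaxel as positive control.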
# MRC5 [3] = assay: Cytotoxicity against human MRC5 cells assessed as mortality at 1 ug/ml relative to control; format: cell-based; summary of the method: as §1
# Aedes aegypti [4] = assay: Larvicidal activity against Aedes aegypti Paea assessed as mortality at 50 ug/ml after 24 hrs by tube assay relative to control; format: functional
# Aedes aegypti [5] = assay: Larvicidal activity against Aedes aegypti Cayenne assessed as mortality at 50 ug/ml after 24 hrs by tube assay relative to control; format: functional
Structure (SMILES),LC50 (Aedes aegypti [1]) [µM],mortality (MRC5 [2]) [%],mortality (MRC5 [3]) [%],mortality at 50 µg/mL (Aedes aegypti [4]) [%],mortality at 50 µg/mL (Aedes aegypti [5]) [%]
C[C@H]1C(=O)CC[C@@H]2[C@]1(C)CC[C@H]1[C@@]2(C)C[C@H](O)[C@@]2(C)[C@@H]3CC(C)(C)CC[C@]3(C)[C@@H](O)C[C@]12C,> 10,48,16,,
CC(=O)OC[C@]12[C@H](OC(C)=O)[C@H](OC(C)=O)[C@H]3OC(=O)C(C)(O)CCc4ncccc4C(=O)OC[C@@]4(C)O[C@@]1([C@H]3C)[C@@H](OC(C)=O)[C@@H]4C(=O)[C@@H]2OC(C)=O (stereo partly drawn),> 10,38,24,,
CC(=O)OC[C@]12[C@H](OC(=O)c3ccccc3)[C@H](OC(C)=O)[C@H]3OC(=O)C(C)(O)CCc4ncccc4C(=O)OC[C@@]4(C)O[C@@]1([C@H]3C)[C@@H](OC(C)=O)[C@@H]4C(=O)[C@@H]2OC(C)=O (stereo partly drawn),9.4,15,15,,
CC(=O)OC[C@]12[C@H](OC(C)=O)[C@H](OC(=O)c3ccccc3)[C@H]3OC(=O)C(C)(O)CCc4ccncc4C(=O)OC[C@@]4(C)O[C@@]1([C@H]3C)[C@@H](OC(C)=O)[C@@H]4[C@@H](OC(C)=O)[C@@H]2OC(C)=O (stereo partly drawn),> 10,17,15,,
CC(=O)OC[C@]12[C@H](OC(=O)c3ccccc3)[C@H](OC(=O)c3ccccc3)[C@H]3OC(=O)C(C)(O)CCc4ncccc4C(=O)OC[C@@]4(C)O[C@@]1([C@H]3C)[C@@H](OC(C)=O)[C@@H]4C(=O)[C@@H]2OC(C)=O (stereo partly drawn),2.7,21,18,,
CC1(C)[C@H](C(=O)O[C@H](C#N)c2cccc(Oc3ccccc3)c2)[C@@H]1C=C(Br)Br [DELTAMETHRIN],,,,100,26
CC(=O)O[C@@]12CO[C@@H]1C[C@H](O)[C@@]1(C)C(=O)[C@H](O)C3=C(C)[C@@H](OC(=O)[C@H](O)[C@@H](NC(=O)OC(C)(C)C)c4ccccc4)C[C@@](O)([C@@H](OC(=O)c4ccccc4)[C@H]21)C3(C)C [DOCETAXEL ANHYDROUS],,,0.0005,,
